Assay results of several laboratories.
Compare with care: the assays were run in different laboratories.
Target: Phosphatidylinositol 4-phosphate 5-kinase type-1 alpha (PIP5K1A, Homo sapiens, UniProt Q99755)

| test | conditions | remaining binding [%] | Compound |
| --- | --- | --- | --- |
| binding | 1 µM | 100 | N[C@@H]1CCN(c2nccc(-c3cnn4ncccc34)n2)C1 |
| binding, competition with immobilised ligand | 1 µM | 89 | COc1cnc(Nc2cccc(S(N)(=O)=O)c2)nc1N1CCN(c2ccccc2)C(=O)C1 |
| binding | 1 µM | 52 | C[C@@H]1CCN(c2nccc(-c3cnn4ncccc34)n2)C1 |
| binding, competition with immobilised ligand | 1 µM | 8.3 | O=C(NCCCN1CCOCC1)c1ccc(Nc2ncc(Cl)c(-c3ccc(Cl)s3)n2)cc1 |
| binding | 1 µM | 72 | COc1ccnn2ncc(-c3ccnc(N(C)C)n3)c12 |
| cell-free assay, competition with immobilised ligand | 1 µM | 97 | CC(=O)c1c(NS(C)(=O)=O)c2cc(-c3ccc(Cl)cc3)c(-c3ccc(Cl)cc3Cl)nc2n(C)c1=O |
| binding, competition with immobilised ligand | 1 µM | 100 | O=C(NCC1CCOCC1)c1n[nH]cc1NC(=O)c1c(F)cccc1F |
| binding, competition with immobilised ligand | 1 µM | 4.2 | O=C(NCCCN1CCOCC1)c1ccc(Nc2nccc(-c3cc4ccccc4s3)n2)cc1 |
| binding, competition with immobilised ligand | 10 µM | 59 | Cc1nc(NC(=O)N2CCC[C@H]2C(N)=O)sc1-c1ccnc(C(C)(C)C(F)(F)F)c1 |
| cell-free assay, competition with immobilised ligand | 1 µM | 95 | O=C(Nc1ccc(Oc2ccc(F)cc2)cc1)N1CCc2ncccc2[C@H]1c1ccc(F)cc1 |
| binding, competition with immobilised ligand | 1 µM | 1.5 | Cc1cnc(Nc2ccc(C(=O)N3CCC(N4CCCC4)CC3)cc2)nc1-c1cc2ccccc2s1 |
| cell-free assay, competition with immobilised ligand | 1 µM | 100 | COc1ccc2cc(OCC3(C(=O)O)CN(C(=O)c4ccc(F)cc4)C3)ccc2c1 |
| binding | 1 µM | 100 | Cc1cnn2ncc(-c3ccnc(N(C)C)n3)c2c1 |
| cell-free assay, competition with immobilised ligand | 0.1 µM | 68 | Cc1c[nH]c2nccc(Oc3c(F)cc(Nc4cc(Cl)nc(N)n4)cc3F)c12 |
| binding, competition with immobilised ligand | 1 µM | 100 | CCN1CCN(Cc2ccc(C(=O)Nc3ccc(C)c(Oc4ccc5c(c4)CC(=O)N5)c3)cc2C(F)(F)F)CC1 |
| binding | 1 µM | 100 | CN(C)c1nccc(-c2cnn3ncccc23)n1 |
| cell-free assay, competition with immobilised ligand | 0.1 µM | 95 | Cc1cc(C)c(-n2ccn3nc(-c4cccnc4)cc23)cc1NC(=O)c1cc(C#N)cc(S(F)(F)(F)(F)F)c1 |
| binding | 1 µM | 100 | CN(c1nccc(-c2cnn3ncccc23)n1)C1CC1 |
| cell-free assay, competition with immobilised ligand | 1 µM | 100 | CN(C(=O)c1ccccc1)c1cc(N(C)c2ccc3c(c2)CCc2ccc(C(=O)NCCN4CCOCC4)cc2C3=O)ccc1F |
| binding, competition with immobilised ligand | 1 µM | 93 | COc1cnc(Nc2cccc(S(N)(=O)=O)c2)nc1N1CCN(c2ccccc2)CC1 |
| binding, competition with immobilised ligand | 0.1 µM | 87 | C[C@@H](c1ccc(-n2cnc3c(N)ncnc32)cc1)N1CCc2nn(C)c(Cc3ccccc3)c2C1=O |
| cell-free assay, competition with immobilised ligand | 1 µM | 100 | C[C@H](c1cccc(C#N)c1)n1cc(Cl)cc(C(N)=O)c1=N |
